Measurements as given in ChEMBL document CHEMBL2069263, “Synthesis and characterization of quinoline-based thiosemicarbazones and correlation of cellular iron-binding efficacy to anti-tumor efficacy” (Bioorg Med Chem Lett, 2012).
The source made the active and inactive calls. No cut-off for these calls is given here.

Key:
SK-N-MC [1] = assay: Iron chelation activity in human SK-N-MC cells assessed as inhibition of 59Fe uptake from transferrin complex at 25 uM after 3 hrs by gamma scintillation counting relative to control; assay type: functional; parameters: scale not given: the % may be the effect or the level left
Summary of the method: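 SK-N-MC cells were incubated with 59Fe-transferrin, with or without chelator, for 3 h at 37 °C and washed 4 times with ice-cold PBS. Internalized 59Fe was taken as the pronase-resistant fraction after pronase (1 mg/mL, 30 min, 4 °C) and counted by γ-scintillation. Uptake is expressed relative to control, mean ± SD of three experiments.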

HCT-116 [2] = assay: Antiproliferative activity against human HCT116 cells expressing p53 after 72 hrs by MTT assay; assay type: functional, cell-based; settings: HCT-116, 72 h
Summary of the method: (§1)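 Cells (SK-N-MC neuroepithelioma, HCT116 colon cancer p53+/+ or p53−/−, normal human dermal fibroblasts) were exposed to compounds for 72 h and proliferation was measured by standard methods. IC50 is reported as mean ± SD of three experiments.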

SK-N-MC [3] = assay: Iron chelation activity in human SK-N-MC cells assessed as cellular 59Fe released at 25 uM incubated for 3 hrs post 59Fe-transferrin-labeling by gamma scintillation counting; assay type: functional
Summary of the method: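 SK-N-MC cells were prelabeled with 59Fe-transferrin for 3 h at 37 °C and washed 4 times with ice-cold PBS. They were then reincubated for 3 h at 37 °C with or without chelator. Released 59Fe was counted by scintillation counting. Results are mean ± SD of three experiments.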

HCT-116 [4] = assay: Antiproliferative activity against p53-deficient human HCT116 cells after 72 hrs by MTT assay; assay type: functional, cell-based; settings: HCT-116, 72 h; summary of the method: as §1
SK-N-MC [5] = assay: Antiproliferative activity against human SK-N-MC cells after 72 hrs by MTT assay; assay type: functional, cell-based; summary of the method: as §1
NHDF = assay: Antiproliferative activity against human NHDF cells after 72 hrs by MTT assay; assay type: cell-based; summary of the method: as §1
[6] = Therapeutic index, ratio of IC50 for human NHDF cells to IC50 for human SK-N-MC cells; assay type: cell-based; settings: NHDF cells and SK-N-MC cells, read-out: Ratio IC50
Summary of the method: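 Ratio of NHDF IC50 to SK-N-MC IC50. Both IC50s come from anti-proliferative assays after a 72 h incubation with the chelator. Each IC50 is the mean ± SD of three experiments.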

HCT-116 [7] = assay: Antiproliferative activity against human HCT116 cells expressing p53 assessed as cell survival at 0.5 nM after 9 days by clonogenic assay relative to control; assay type: functional
HCT-116 [8] = assay: Antiproliferative activity against human HCT116 cells expressing p53 assessed as cell survival at 1 nM after 9 days by clonogenic assay relative to control; assay type: functional
HCT-116 [9] = assay: Antiproliferative activity against human HCT116 cells expressing p53 assessed as cell survival at 5 nM after 9 days by clonogenic assay relative to control; assay type: functional
HCT-116 [10] = assay: Antiproliferative activity against human HCT116 cells expressing p53 assessed as cell survival at 50 uM after 9 days by clonogenic assay relative to control; assay type: functional
HCT-116 [11] = assay: Antiproliferative activity against human HCT116 cells expressing p53 assessed as cell survival at 40 uM after 9 days by clonogenic assay relative to control; assay type: functional
HCT-116 [12] = assay: Antiproliferative activity against p53-deficient human HCT116 cells assessed as cell survival at 50 uM after 9 days by clonogenic assay relative to control; assay type: functional
HCT-116 [13] = assay: Antiproliferative activity against p53-deficient human HCT116 cells assessed as cell survival at 40 uM after 9 days by clonogenic assay relative to control; assay type: functional
HCT-116 [14] = assay: Antiproliferative activity against human HCT116 cells expressing p53 assessed as cell survival at 30 uM after 9 days by clonogenic assay relative to control; assay type: functional
HCT-116 [15] = assay: Antiproliferative activity against p53-deficient human HCT116 cells assessed as cell survival at 20 uM after 9 days by clonogenic assay relative to control; assay type: functional
HCT-116 [16] = assay: Antiproliferative activity against human HCT116 cells expressing p53 assessed as cell survival at 25 uM after 9 days by clonogenic assay relative to control; assay type: functional
HCT-116 [17] = assay: Antiproliferative activity against human HCT116 cells expressing p53 assessed as cell survival at 20 uM after 9 days by clonogenic assay relative to control; assay type: functional
HCT-116 [18] = assay: Antiproliferative activity against p53-deficient human HCT116 cells assessed as cell survival at 25 uM after 9 days by clonogenic assay relative to control; assay type: functional
HCT-116 [19] = assay: Antiproliferative activity against p53-deficient human HCT116 cells assessed as cell survival at 30 uM after 9 days by clonogenic assay relative to control; assay type: functional

Row | IC50 (HCT-116 [2]) [µM] | IC50 (HCT-116 [4]) [µM] | IC50 (SK-N-MC [5]) [µM] | Compound | Activity (SK-N-MC [1]) [%] | Activity (SK-N-MC [3]) | IC50 (NHDF) [µM] | further results
1 | 1.71 | 2.17 | > 12.5 | CNC(=S)N/N=C/c1ccc2cccc(O)c2n1 | 49 | inactive | > 25 | 
2 | 23.2 | 19.6 | > 12.5 | CCNC(=S)N/N=C/c1ccc2ccccc2n1 | 49 |  |  | 
3 | 4.86 | 0.37 | 0.81 | CN(C)C(=S)N/N=C/c1ccc2ccccc2n1 | 49 |  | 11.7 | selectivity ratio [6]: 14
4 |  |  | 1.3 | O=C(N/N=C/c1c(O)ccc2ccccc12)c1ccncc1 |  |  |  | 
5 |  |  |  | CN(C)C(=S)N/N=C(/c1ccccc1)c1ccccn1 |  |  |  | fold change (FC) (HCT-116 [7]): 0.6762; fold change (FC) (HCT-116 [8]): 0.1273
6 | 16.3 | 18.6 | 1.63 | Oc1ccc2cccnc2c1/C=N/NC(=S)Nc1ccccc1 | 49 |  | 14.9 | 
7 | > 25 | > 25 | 0.19 | CCNC(=S)N/N=C/c1c(O)ccc2cccnc12 | 24 | 33% | > 25 | 
8 | 25 | 20.9 | > 12.5 | Oc1cccc2ccc(/C=N/NC(=S)Nc3ccccc3)nc12 | 49 | inactive |  | 
9 |  |  | 12.5 | CC(=O)N(O)CCCCCNC(=O)CCC(=O)N(O)CCCCCNC(=O)CCC(=O)N(O)CCCCCN [DEFEROXAMINE] |  |  |  | 
10 | 20.8 | > 25 | 0.11 | CN(C)C(=S)N/N=C/c1c(O)ccc2cccnc12 | 18 | 33% | 14.9 | selectivity ratio [6]: 131
11 | > 15 | 0.27 | 9.69 | CN(C)C(=S)N/N=C/c1ccc2cccc(O)c2n1 | 14 | 33% | 15.8 | 
12 | 0.002 | 0.005 | 0.014 | CN(C)C(=S)NN=C(c1ccccn1)c1ccccn1 |  |  | 15.4 | fold change (FC) (HCT-116 [9]): 0.1922; fold change (FC) (HCT-116 [7]): 1.0629; fold change (FC) (HCT-116 [8]): 0.8541
13 | > 25 | 8.06 | 0.62 | CNC(=S)N/N=C/c1c(O)ccc2cccnc12 | 45 | 33% | > 25 | fold change (FC) (HCT-116 [10]): 0; fold change (FC) (HCT-116 [11]): 0.014; fold change (FC) (HCT-116 [12]): 0; fold change (FC) (HCT-116 [13]): 0.004; fold change (FC) (HCT-116 [14]): 0.039; fold change (FC) (HCT-116 [15]): 0.06; fold change (FC) (HCT-116 [16]): 0.041; fold change (FC) (HCT-116 [17]): 0.05; fold change (FC) (HCT-116 [18]): 0.034; fold change (FC) (HCT-116 [19]): 0.012
14 | 22.3 | 21.4 | > 12.5 | S=C(N/N=C/c1ccc2ccccc2n1)Nc1ccccc1 |  | inactive |  | 
15 | > 25 | > 25 | > 12.5 | CNC(=S)N/N=C/c1ccc2ccccc2n1 | 49 |  |  | 
16 | 2.62 | 3.15 | > 12.5 | CCNC(=S)N/N=C/c1ccc2cccc(O)c2n1 | 49 | inactive | > 25 | 
